In ChEMBL document CHEMBL4346701, “Synthesis and biological evaluation of tryptophan-derived rhodanine derivatives as PTP1B inhibitors and anti-bacterial agents” (Eur J Med Chem, 2019):
In brackets after ≈: the same amount, converted by molar mass.

How the values were obtained:
[1] = biological target: T1, Tyrosine-protein phosphatase non-receptor type 2 (Homo sapiens, UniProt P17706); test: Inhibition of human recombinant GST-tagged TCPTP (catalytic domain […] residues) expressed in Escherichia coli BL21 (DE3) using pNPP as substrate measured for 2 mins by colorimetric analysis
T1 sequence (P17706 whole entry): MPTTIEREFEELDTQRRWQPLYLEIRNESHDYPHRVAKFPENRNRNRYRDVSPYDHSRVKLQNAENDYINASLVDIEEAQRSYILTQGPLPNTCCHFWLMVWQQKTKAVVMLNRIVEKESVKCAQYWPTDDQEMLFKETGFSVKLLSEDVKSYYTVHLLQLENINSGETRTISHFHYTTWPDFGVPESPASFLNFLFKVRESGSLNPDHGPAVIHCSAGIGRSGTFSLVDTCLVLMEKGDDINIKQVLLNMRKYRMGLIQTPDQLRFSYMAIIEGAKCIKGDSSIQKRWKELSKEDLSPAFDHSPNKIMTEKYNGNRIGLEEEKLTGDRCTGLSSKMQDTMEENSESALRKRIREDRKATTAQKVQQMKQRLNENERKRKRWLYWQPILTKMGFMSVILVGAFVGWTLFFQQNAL

Staphylococcus aureus [2] = test: Antibacterial activity against Quinolone-resistant Staphylococcus aureus CCARM 3519 assessed as reduction in bacterial cell growth incubated for 24 hrs by ELISA; type: functional; conditions: CCARM 3519, 24 h
Summary of the method: (§1)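 MICs determined by serial dilution in 96-well microtiter plates. The strain panel included Gram-positive S. aureus strains and multidrug-resistant clinical isolates. Gatifloxacin, moxifloxacin, norfloxacin and oxacillin served as antibacterial positive controls.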

[3] = biological target: Tyrosine-protein phosphatase non-receptor type 6 (Homo sapiens, UniProt P29350); test: Inhibition of human recombinant GST-tagged SHP1 (catalytic domain 244 to 570 residues) expressed in Escherichia coli BL21 (DE3) using pNPP as substrate measured for 2 mins by colorimetric analysis
Summary of the method: (§2)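 pNPP hydrolysis assay. IC50 was derived by regression analysis and given as mean ± SD of three replications.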

Candida albicans = test: Antifungal activity against Candida albicans 7535 assessed as reduction in bacterial cell growth incubated for 24 hrs by ELISA; type: functional; conditions: Candida albicans, 7535, 24 h
Summary of the method: (§3)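 MIC determined by serial dilution in 96-well microtiter plates. Strains used were E. coli 1924 and P. aeruginosa 2742 (Gram-negative), S. mutans 3289 (Gram-positive) and the fungus C. albicans 7535. Gatifloxacin, moxifloxacin, norfloxacin and oxacillin served as antibacterial reference agents, and fluconazole as the antifungal reference.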

Staphylococcus aureus [4] = test: Antibacterial activity against Quinolone-resistant Staphylococcus aureus CCARM 3505 assessed as reduction in bacterial cell growth incubated for 24 hrs by ELISA; type: functional; conditions: CCARM 3505, 24 h; summary of the method: as §1
Staphylococcus aureus [5] = test: Antibacterial activity against Methicillin-resistant Staphylococcus aureus CCARM 3506 assessed as reduction in bacterial cell growth incubated for 24 hrs by ELISA; type: functional; conditions: CCARM 3506, 24 h; summary of the method: as §1
[6] = biological target: T2, Tyrosine-protein phosphatase non-receptor type 1 (Homo sapiens, UniProt P18031); test: Inhibition of human recombinant GST-tagged PTP1B expressed in Escherichia coli BL21 (DE3) using pNPP as substrate measured for 2 mins by colorimetric analysis
T2 sequence (P18031 whole entry): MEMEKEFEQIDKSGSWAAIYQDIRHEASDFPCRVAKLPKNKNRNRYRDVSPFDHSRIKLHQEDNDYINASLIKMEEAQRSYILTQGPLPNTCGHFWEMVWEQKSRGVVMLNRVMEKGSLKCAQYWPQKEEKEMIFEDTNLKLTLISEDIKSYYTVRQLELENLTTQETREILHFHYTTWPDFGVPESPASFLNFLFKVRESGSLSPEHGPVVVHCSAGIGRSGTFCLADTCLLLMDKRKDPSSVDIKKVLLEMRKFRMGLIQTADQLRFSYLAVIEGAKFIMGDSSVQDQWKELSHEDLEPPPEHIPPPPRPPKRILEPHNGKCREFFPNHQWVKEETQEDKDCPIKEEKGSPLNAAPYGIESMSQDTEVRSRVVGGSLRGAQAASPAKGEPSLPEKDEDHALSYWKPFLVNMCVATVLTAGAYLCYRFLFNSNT

Homo sapiens [7] = species: Homo sapiens; test: Selectivity ratio of IC50 for human recombinant GST-tagged SHP1 to IC50 for human recombinant GST-tagged PTP1B
Staphylococcus aureus [8] = test: Antibacterial activity against Staphylococcus aureus KCTC209 assessed as reduction in bacterial cell growth incubated for 24 hrs by ELISA; type: functional; conditions: KCTC209, 24 h; summary of the method: as §1
Streptococcus mutans = test: Antibacterial activity against Streptococcus mutans KCTC3289 assessed as reduction in bacterial cell growth incubated for 24 hrs by ELISA; type: functional; conditions: KCTC3289, 24 h; summary of the method: as §3
Escherichia coli = test: Antibacterial activity against Escherichia coli 1924 assessed as reduction in bacterial cell growth incubated for 24 hrs by ELISA; type: functional; conditions: Escherichia coli, 1924, 24 h; summary of the method: as §3
Pseudomonas aeruginosa = test: Antibacterial activity against Pseudomonas aeruginosa 2742 assessed as reduction in bacterial cell growth incubated for 24 hrs by ELISA; type: functional; conditions: Pseudomonas aeruginosa, 2742, 24 h; summary of the method: as §3
Homo sapiens [9] = species: Homo sapiens; test: Selectivity ratio of IC50 for human recombinant GST-tagged SHP2 to IC50 for human recombinant GST-tagged PTP1B
Homo sapiens [10] = species: Homo sapiens; test: Selectivity ratio of IC50 for human recombinant GST-tagged TCPTP to IC50 for human recombinant GST-tagged PTP1B
[11] = biological target: T3, Tyrosine-protein phosphatase non-receptor type 11 (Homo sapiens, UniProt Q06124); test: Inhibition of human recombinant GST-tagged SHP2 (catalytic domain […] residues) expressed in Escherichia coli BL21 (DE3) using pNPP as substrate measured for 2 mins by colorimetric analysis; summary of the method: as §2
T3 sequence (Q06124 whole entry): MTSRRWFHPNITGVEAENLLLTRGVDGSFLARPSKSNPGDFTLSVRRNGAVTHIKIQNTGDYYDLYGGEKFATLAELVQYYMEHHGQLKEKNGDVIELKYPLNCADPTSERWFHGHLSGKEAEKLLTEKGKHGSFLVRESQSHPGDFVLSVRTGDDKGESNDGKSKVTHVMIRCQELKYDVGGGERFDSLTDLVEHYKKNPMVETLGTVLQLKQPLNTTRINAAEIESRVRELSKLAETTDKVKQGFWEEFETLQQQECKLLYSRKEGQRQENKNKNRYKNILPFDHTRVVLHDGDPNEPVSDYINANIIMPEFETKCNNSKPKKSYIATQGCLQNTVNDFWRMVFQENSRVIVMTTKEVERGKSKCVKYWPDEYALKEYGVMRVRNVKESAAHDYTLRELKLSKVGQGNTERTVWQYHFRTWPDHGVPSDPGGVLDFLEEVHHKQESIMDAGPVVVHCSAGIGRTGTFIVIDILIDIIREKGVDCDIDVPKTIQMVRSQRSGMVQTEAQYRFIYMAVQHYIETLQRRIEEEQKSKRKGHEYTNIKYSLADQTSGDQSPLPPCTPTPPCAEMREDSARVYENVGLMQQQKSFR

Staphylococcus aureus [12] = test: Antibacterial activity against Staphylococcus aureus RN4220 assessed as reduction in bacterial cell growth incubated for 24 hrs by ELISA; type: functional; conditions: RN4220, 24 h; summary of the method: as §1

Tyrosine-protein phosphatase non-receptor type 6, sequence (P29350 whole entry, the tested form may be a part): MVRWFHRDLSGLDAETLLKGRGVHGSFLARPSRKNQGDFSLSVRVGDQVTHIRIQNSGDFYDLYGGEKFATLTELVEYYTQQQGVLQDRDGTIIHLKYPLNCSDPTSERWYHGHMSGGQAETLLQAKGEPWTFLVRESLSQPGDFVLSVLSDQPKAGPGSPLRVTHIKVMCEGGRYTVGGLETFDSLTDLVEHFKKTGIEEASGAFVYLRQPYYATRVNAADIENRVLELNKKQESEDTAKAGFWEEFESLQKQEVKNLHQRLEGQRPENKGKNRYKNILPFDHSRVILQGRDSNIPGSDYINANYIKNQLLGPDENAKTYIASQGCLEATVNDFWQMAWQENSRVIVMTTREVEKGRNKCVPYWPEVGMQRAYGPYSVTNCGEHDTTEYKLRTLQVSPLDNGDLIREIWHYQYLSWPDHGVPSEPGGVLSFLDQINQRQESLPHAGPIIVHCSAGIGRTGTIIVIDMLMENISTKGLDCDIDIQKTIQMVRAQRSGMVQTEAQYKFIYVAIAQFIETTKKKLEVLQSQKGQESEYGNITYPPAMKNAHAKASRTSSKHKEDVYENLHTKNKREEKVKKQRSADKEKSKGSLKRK

`O=C(O)C(Cc1c[nH]c2ccccc12)N1C(=O)/C(=C/c2ccc3cc(OCc4ccc(Cl)cc4Cl)ccc3c2)SC1=S` (stereo not drawn) gave an IC50 [1] of 1.83 µM, an MIC (Staphylococcus aureus [2]) of 8 µg/mL (≈ 12.6 µM) and an IC50 [3] of 2.95 µM. For the same compound, the MIC (Candida albicans) was greater than 64 µg/mL, the MIC (Staphylococcus aureus [4]) was 4 µg/mL (≈ 6.31 µM) and the MIC (Staphylococcus aureus [5]) was 8 µg/mL (≈ 12.6 µM). It also gave an IC50 [6] of 0.54 µM, a Ratio IC50 (Homo sapiens [7]) of 3 to 6 and an MIC (Staphylococcus aureus [8]) of 4 µg/mL (≈ 6.31 µM). For the same compound, the MIC (Streptococcus mutans) was 4 µg/mL (≈ 6.31 µM), the MIC (Escherichia coli) was 8 µg/mL (≈ 12.6 µM) and the MIC (Pseudomonas aeruginosa) was greater than 64 µg/mL. For the same compound, the Ratio IC50 (Homo sapiens [9]) was 9 to 10, the Ratio IC50 (Homo sapiens [10]) was 2 to 3 and the IC50 [11] was 6.93 µM. For the same compound, the MIC (Staphylococcus aureus [12]) was 2 µg/mL (≈ 3.16 µM).

For `O=C(O)C(Cc1c[nH]c2ccccc12)N1C(=O)/C(=C/c2ccc3cc(OCc4ccc(Br)cc4)ccc3c2)SC1=S` (stereo not drawn), the IC50 [1] was 0.78 µM, the MIC (Staphylococcus aureus [2]) was 4 µg/mL (≈ 6.22 µM) and the IC50 [3] was 1.11 µM. The MIC (Candida albicans) was greater than 64 µg/mL, the MIC (Staphylococcus aureus [4]) was 4 µg/mL (≈ 6.22 µM) and the MIC (Staphylococcus aureus [5]) was 4 µg/mL (≈ 6.22 µM). It also gave an IC50 [6] of 0.36 µM, a Ratio IC50 (Homo sapiens [7]) of 3 to 6 and an MIC (Staphylococcus aureus [8]) of 2 µg/mL (≈ 3.11 µM). For the same compound, the MIC (Streptococcus mutans) was 8 µg/mL (≈ 12.4 µM), the MIC (Escherichia coli) was 8 µg/mL (≈ 12.4 µM) and the MIC (Pseudomonas aeruginosa) was greater than 64 µg/mL. It also gave a Ratio IC50 (Homo sapiens [9]) of 9 to 10, a Ratio IC50 (Homo sapiens [10]) of 2 to 3 and an IC50 [11] of 3.8 µM. It also gave an MIC (Staphylococcus aureus [12]) of 2 µg/mL (≈ 3.11 µM).

Compound `Cc1ccc(COc2ccc3cc(/C=C4\SC(=S)N(C(Cc5c[nH]c6ccccc56)C(=O)O)C4=O)ccc3c2)cc1` (stereo not drawn) has an IC50 [1] of 1.69 µM, an MIC (Staphylococcus aureus [2]) of 2 µg/mL (≈ 3.46 µM) and an IC50 [3] of 3.99 µM. For the same compound, the MIC (Candida albicans) was greater than 64 µg/mL, the MIC (Staphylococcus aureus [4]) was 2 µg/mL (≈ 3.46 µM) and the MIC (Staphylococcus aureus [5]) was 8 µg/mL (≈ 13.8 µM). It also gave an IC50 [6] of 0.64 µM, a Ratio IC50 (Homo sapiens [7]) of 3 to 6 and an MIC (Staphylococcus aureus [8]) of 2 µg/mL (≈ 3.46 µM). For the same compound, the MIC (Streptococcus mutans) was 2 µg/mL (≈ 3.46 µM), the MIC (Escherichia coli) was 2 µg/mL (≈ 3.46 µM) and the MIC (Pseudomonas aeruginosa) was greater than 64 µg/mL. For the same compound, the Ratio IC50 (Homo sapiens [9]) was 9 to 10, the Ratio IC50 (Homo sapiens [10]) was 2 to 3 and the IC50 [11] was 5.81 µM. For the same compound, the MIC (Staphylococcus aureus [12]) was 2 µg/mL (≈ 3.46 µM).
